Measured values: PMC10405366 (Molecular pharmaceutics, 2023)

Columns and labels:
[1] = system: female athymic nude (nu/nu) mice; test: 14 day tolerability study, IP every 2 days; type: in vivo, mouse
In short: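 Female athymic nude mice (CrTac:NCr-Foxn1nu, 7–8 weeks) were randomized, n = 5 per group. Parent compound was given at 0.1, 0.25, 0.5 or 1.0 mg/kg, or the succinate at molar-equivalent 0.114, 0.285, 0.570 or 1.14 mg/kg. Vehicle was Tween80:Captex200:0.9% saline (8:2:90 v/v). Dosing was IP every 2 days for 14 days. Body weight was recorded every 2 days before dosing, and gross necropsy plus H&E histopathology were done.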

[2] = Stability in mouse plasma lithium heparin and QC extracts; type: in vitro ADME
[3] = Stability in Tween80:Captex200P:0.9% saline formulation; type: physicochemical
In short: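 The dried succinate was taken up in Tween 80:Captex 200P at 1 mg/mL. It was vortexed 30 s, sonicated 30 min and shaken about 16 h at 100 rpm at room temperature. It was then diluted in 0.9% saline to 0.1 mg/mL and serially diluted to 0.05 and 0.025 mg/mL. At 0, 1 and 4 h, aliquots were diluted 20-fold in acetone, with storage at 4 °C in between. Analysis was by UPLC-PDA-HRMS against acetone standards.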

OVCAR3 = test: Cell viability assay; type: cell-based, human; conditions: OVCAR3
In short: (§1)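 RPMI1640 (OVCAR3, OVCAR4, MDA-MB-435) or DMEM (OVCAR8, MDA-MB-231) was used, with 10% FBS and penicillin/streptomycin. Cells were STR-validated and kept below 20 passages. Cells were plated at 5000 per well overnight, then given test compound at final 0.95–250 nM (nine levels, 0.5% DMSO) for 72 h at 37 °C. Viability was read by CellTiter-Blue absorbance, and IC50 was taken relative to DMSO. Paclitaxel (0.39–100 nM) was the control, with three biological replicates.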

OVCAR4 [4] = test: 2D foci assay; type: cell-based, human; conditions: OVCAR4, 50 nM for 8 h, two weeks colony formation, relative to vehicle
In short: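 Cells were seeded at 200 per 60 mm dish and left to attach overnight. They were then exposed for 8 h to test compound (50 nM), DMSO vehicle or paclitaxel (10 nM). Medium was replaced and cells grew drug-free for about two weeks (15 days). Colonies were fixed in 4% paraformaldehyde, stained with 0.05% crystal violet, imaged and counted. There were three biological replicates, compared with vehicle by Dunnett's test.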

[5] = cited from earlier work
OVCAR4 [6] = test: Cell viability assay; type: cell-based, human
In short: as §1

OVCAR8 = test: Cell viability assay; type: cell-based, human
In short: as §1

[7] = system: OVCAR8-RFP cells xenografted IP; test: OVCAR8-RFP IP xenograft; type: in vivo, mouse

For CN1C(=O)[C@]23SS[C@@]1(C)C(=O)N2[C@H]1Nc2ccccc2[C@@]1([C@@]12c4ccccc4N[C@@H]1N1C(=O)[C@]4(C)SS[C@]1(C(=O)N4C)[C@H]2OC(=O)CCC(=O)O)[C@@H]3O [verticillin A succinate], the “early removal of mice” value ([1]; 0.570 mg/kg IP every 2 days) was 13 day of treatment, the “early removal of mice” value ([1]; 1.14 mg/kg IP every 2 days) was 8 days of treatment and the tolerability ([1]; two higher dose levels, 0.570 and 1.14 mg/kg IP every 2 days) was “poorly tolerated”. For the same compound, the tolerability ([1]; two lower dose levels, 0.114 and 0.285 mg/kg IP every 2 days, 14 days) was “well tolerated”, the “stability in mouse plasma lithium heparin” value [2] was “poor stability” and the “stability of QC extracts” value ([2]; 4 °C autosampler, after approximately 19 h) was “not stable”. For the same compound, the “verticillin A succinate levels in formulation” value ([3]; 4 h after preparation, stored at 4 °C) was “below the detection limit (BDL) or NF”, the stability in formulation ([3]; Tween80:Captex200P:0.9% saline, 0.1, 0.05 and 0.025 mg/mL, degrades almost immediately to verticillin A) was “not stable” and the “verticillin A succinate levels in formulation” value ([3]; immediately after preparation, all concentration levels tested) was “below the quantitation limit (BQL) or not found/detected (NF)”. The cytotoxic activity (OVCAR3) was “pronounced cytotoxic activities”, the foci formation (OVCAR4 [4]) was “completely abrogated foci formation” and the solubility [5] was “greatly improved solubility”.
In the case of CN1C(=O)[C@]23SS[C@@]1(C)C(=O)N2[C@H]1Nc2ccccc2[C@@]1([C@@]12c4ccccc4N[C@@H]1N1C(=O)[C@@]4(C)SS[C@]1(C(=O)N4C)[C@H]2O)[C@@H]3O [verticillin A], the “early removal of mice” value ([1]; 0.5 mg/kg IP every 2 days) is reported as 13 day of treatment, the “early removal of mice” value ([1]; 1.0 mg/kg IP every 2 days) is reported as 8 days of treatment and the “maximal tolerated IP dose” value ([1]; IP every 2 days, 14 days, female athymic nude mice) is reported as 0.25 mg/kg. The tolerability ([1]; two higher dose levels, 0.5 and 1.0 mg/kg IP every 2 days) was “poorly tolerated”, the tolerability ([1]; two lower dose levels, 0.100 and 0.250 mg/kg IP every 2 days, 14 days) was “well tolerated” and the cytotoxic activity (OVCAR3) was “pronounced cytotoxic activities”. For the same compound, the cytotoxic activity (OVCAR4 [6]) was “nanomolar cytotoxic activity”, the cytotoxic activity (OVCAR8) was “nanomolar cytotoxic activity” and the foci formation (OVCAR4 [4]) was “completely abrogated foci formation”. For the same compound, the “liver and organ gross morphology” value ([7]; 0.25 mg/kg in DMSO twice weekly for four weeks) was “did not demonstrate changes in liver morphology” and the tumor burden ([7]; 0.25 mg/kg twice weekly for four weeks, compared to DMSO) was “reduced”.
